Reference: ChEMBL document CHEMBL5030522, “A Convenient Chemoenzymatic Preparation of Chimeric Macrocyclic Peptide Antibiotics with Potent Activity against Gram-Negative Pathogens” (2021)
≈ marks a conversion by molar mass, not a printed value. Numbered stars: 1 amine (or outer) side, 2 acyl side, 3 side chain; on linkers, the order of the positions; unused ones are H or OH. Bridge positions count the residues as written; N and C are the ends. Square brackets hold non-standard residues; d marks the D form. Peptide text beside a SMILES is read from it. I, II: the chains in the order shown. X1 = NC(=O)[C@H](Cc1cn(CCOCCOCCOCCC(=O)[*:2])nn1)N[*:1]; X3 = NC(=O)[C@H](Cc1cn(CCCCC(=O)[*:2])nn1)N[*:1]; X2 = NC(=O)[C@H](Cc1cn(CC(=O)[*:2])nn1)N[*:1]; Tle = CC(C)(C)[C@H](N)C(=O)O; dDab = NCC[C@@H](N)C(=O)O; hSer = N[C@@H](CCO)C(=O)O; Dab = NCC[C@H](N)C(=O)O

What was measured:
Assay type in all cases: functional
Acinetobacter baumannii [1] = experiment: Antibacterial activity against Acinetobacter baumannii ATCC 9955 assessed as inhibition of bacterial growth after 16 hrs by broth microdilution method
Procedure, shortened: (§1)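 MIC per CLSI broth microdilution. Strains streaked from glycerol stocks on blood agar, 16 h at 37 °C. Single colonies inoculated into cation-adjusted Mueller-Hinton broth (10 mg L–1 Mg2+, 25 mg L–1 Ca2+). Peptides serially diluted in this broth with 0.002% (v/v) final polysorbate-80 in polypropylene plates. Inoculum 5 × 10^5 CFU mL–1. Plates sealed, 16 h at 37 °C, growth scored visually. MIC in μg/mL, triplicates on two separate days.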

Acinetobacter baumannii [2] = experiment: Antibacterial activity against Acinetobacter baumannii ATCC 17978 assessed as inhibition of bacterial growth after 16 hrs by broth microdilution method; procedure, shortened: as §1
Acinetobacter baumannii [3] = experiment: Antibacterial activity against multidrug-resistant Acinetobacter baumannii assessed as inhibition of bacterial growth after 16 hrs by broth microdilution method
Procedure, shortened: (§2)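 CLSI broth microdilution. Strains grown from glycerol stocks on blood agar 16 h at 37 °C; colonies used to inoculate CAMHB containing 10 mg L–1 Mg2+ and 25 mg L–1 Ca2+. Peptides dissolved in CAMHB with 0.002% (v/v) final polysorbate-80, serially diluted in polypropylene plates; inoculum 5 × 10^5 CFU mL–1. Sealed, 16 h at 37 °C, growth scored visually. MIC in μg/mL; three or more measurements on multiple days.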

Klebsiella pneumoniae [4] = experiment: Antibacterial activity against Klebsiella pneumoniae ATCC 11228 assessed as inhibition of bacterial growth after 16 hrs by broth microdilution method; procedure, shortened: as §1
Klebsiella pneumoniae [5] = experiment: Antibacterial activity against Klebsiella pneumoniae producing NDM1 assessed as inhibition of bacterial growth after 16 hrs by broth microdilution method; procedure, shortened: as §1
Pseudomonas aeruginosa [6] = experiment: Antibacterial activity against Pseudomonas aeruginosa ATCC 27853 assessed as inhibition of bacterial growth after 16 hrs by broth microdilution method; procedure, shortened: as §1
Pseudomonas aeruginosa [7] = experiment: Antibacterial activity against Pseudomonas aeruginosa NRZ 08418 producing NDM1 assessed as inhibition of bacterial growth after 16 hrs by broth microdilution method; procedure, shortened: as §1
Pseudomonas aeruginosa [8] = experiment: Antibacterial activity against Pseudomonas aeruginosa producing NDM1 assessed as inhibition of bacterial growth after 16 hrs by broth microdilution method; procedure, shortened: as §2
Pseudomonas aeruginosa [9] = experiment: Antibacterial activity against Pseudomonas aeruginosa M-120 assessed as inhibition of bacterial growth after 16 hrs by broth microdilution method; procedure, shortened: as §1
Escherichia coli [10] = experiment: Antibacterial activity against Escherichia coli ATCC 35218 assessed as inhibition of bacterial growth after 16 hrs by broth microdilution method; procedure, shortened: as §1
Escherichia coli [11] = experiment: Antibacterial activity against Escherichia coli producing NDM1 assessed as inhibition of bacterial growth after 16 hrs by broth microdilution method; procedure, shortened: as §2
Escherichia coli [12] = experiment: Antibacterial activity against Escherichia coli producing MCR1 assessed as inhibition of bacterial growth after 16 hrs by broth microdilution method; procedure, shortened: as §1
Escherichia coli [13] = experiment: Antibacterial activity against Escherichia coli producing MCR2 assessed as inhibition of bacterial growth after 16 hrs by broth microdilution method; procedure, shortened: as §1
Escherichia coli [14] = experiment: Antibacterial activity against Escherichia coli producing MCR3 assessed as inhibition of bacterial growth after 16 hrs by broth microdilution method; procedure, shortened: as §1
Staphylococcus aureus = experiment: Antibacterial activity against methicillin resistant Staphylococcus aureus USA300 by measuring MIC after 16 hrs by broth microdilution method; procedure, shortened: as §2
Acinetobacter baumannii [15] = experiment: Antibacterial activity against Acinetobacter baumannii NRZ 00687 producing NDM2 assessed as inhibition of bacterial growth after 16 hrs by broth microdilution method; procedure, shortened: as §1

| Compound | MIC (Acinetobacter baumannii [1]) [µg/mL] | MIC (Acinetobacter baumannii [2]) [µg/mL] | MIC (Acinetobacter baumannii [3]) [µg/mL] | MIC (Klebsiella pneumoniae [4]) [µg/mL] | MIC (Klebsiella pneumoniae [5]) [µg/mL] | MIC (Pseudomonas aeruginosa [6]) [µg/mL] | MIC (Pseudomonas aeruginosa [7]) [µg/mL] | MIC (Pseudomonas aeruginosa [8]) [µg/mL] | MIC (Pseudomonas aeruginosa [9]) [µg/mL] | MIC (Escherichia coli [10]) [µg/mL] | MIC (Escherichia coli [11]) [µg/mL] | MIC (Escherichia coli [12]) [µg/mL] | MIC (Escherichia coli [13]) [µg/mL] | MIC (Escherichia coli [14]) [µg/mL] | MIC (Staphylococcus aureus) [µg/mL] | MIC (Acinetobacter baumannii [15]) [µg/mL] |
| --- | --- | --- | --- | --- | --- | --- | --- | --- | --- | --- | --- | --- | --- | --- | --- | --- |
| CC[C@H](C)CCCCC(=O)N[C@@H](CCN)C(=O)N[C@H](C(=O)N[C@@H](CCN)C(=O)N[C@H]1CCNC(=O)[C@H]([C@@H](C)O)NC(=O)[C@H](CCN)NC(=O)[C@H](CCN)NC(=O)[C@H](CC(C)C)NC(=O)[C@@H](CC(C)C)NC(=O)[C@H](CCN)NC1=O)[C@@H](C)O | 0.4 (≈ 0.342 µM) | 0.4 (≈ 0.342 µM) | 0.4 (≈ 0.342 µM) | 0.1 (≈ 0.0855 µM) | 1.6 (≈ 1.37 µM) | 1.6 (≈ 1.37 µM) | 0.8 (≈ 0.684 µM) | 0.4 (≈ 0.342 µM) | 0.8 (≈ 0.684 µM) | 0.1 (≈ 0.0855 µM) | 0.1 (≈ 0.0855 µM) | 3.2 (≈ 2.74 µM) | > 6.4 | 3.2 (≈ 2.74 µM) | > 6.4 | 0.2 (≈ 0.171 µM) |
| CC(C)C[C@@H]1NC(=O)[C@@H](CC(C)C)NC(=O)[C@H](CCN)NC(=O)[C@@H](NC(=O)[C@H](CCN)NC(=O)[C@@H](NC(=O)CCOCCOCCOCCn2cc(C[C@H](NC(=O)CC[C@@H]3NC(=O)[C@H](CCN)NC(=O)[C@H](Cc4ccc(O)cc4)NC(=O)[C@H]([C@@H](C)O)NC(=O)[C@H](C(C)C)NC(=O)[C@@H]4CCCN4C(=O)[C@@H](C)NC(=O)[C@H](CO)NC(=O)[C@H](C)NC(=O)[C@H](C(C)(C)C)NC(=O)[C@H](CCO)NC(=O)[C@H](Cc4c[nH]c5ccccc45)NC(=O)[C@H](CCO)NC(=O)[C@@H](CCN)NC3=O)C(N)=O)nn2)[C@@H](C)O)CCNC(=O)[C@H]([C@@H](C)O)NC(=O)[C@H](CCN)NC(=O)[C@H](CCN)NC1=O (I: cyclo([dDab][hSer]W[hSer][Tle]AS[dA]PVTY[Dab]E) / II: T[Dab][Dab][Dab][dL]L[Dab][Dab]T; linker I:14-II:N via X1; lactam II:3-II:C) | 8 (≈ 2.88 µM) |  | 4 (≈ 1.44 µM) | 8 (≈ 2.88 µM) |  | 4 (≈ 1.44 µM) |  | 4 (≈ 1.44 µM) | 8 (≈ 2.88 µM) | 2 (≈ 0.721 µM) |  | 16 (≈ 5.77 µM) | 16 (≈ 5.77 µM) |  | > 64 | 2 (≈ 0.721 µM) |
| CC(C)C[C@@H]1NC(=O)[C@@H](CC(C)C)NC(=O)[C@H](CCN)NC(=O)[C@@H](NC(=O)[C@H](CCN)NC(=O)[C@@H](NC(=O)Cn2cc(C[C@H](NC(=O)CC[C@@H]3NC(=O)[C@H](CCN)NC(=O)[C@H](Cc4ccc(O)cc4)NC(=O)[C@H]([C@@H](C)O)NC(=O)[C@H](C(C)C)NC(=O)[C@@H]4CCCN4C(=O)[C@@H](C)NC(=O)[C@H](CO)NC(=O)[C@H](C)NC(=O)[C@H](C(C)(C)C)NC(=O)[C@H](CCO)NC(=O)[C@H](Cc4c[nH]c5ccccc45)NC(=O)[C@H](CCO)NC(=O)[C@@H](CCN)NC3=O)C(N)=O)nn2)[C@@H](C)O)CCNC(=O)[C@H]([C@@H](C)O)NC(=O)[C@H](CCN)NC(=O)[C@H](CCN)NC1=O (I: cyclo([dDab][hSer]W[hSer][Tle]AS[dA]PVTY[Dab]E) / II: T[Dab][Dab][Dab][dL]L[Dab][Dab]T; linker I:14-II:N via X2; lactam II:3-II:C) | 2 (≈ 0.761 µM) |  | 1 (≈ 0.381 µM) |  | 2 (≈ 0.761 µM) | 1 (≈ 0.381 µM) |  | 2 (≈ 0.761 µM) | 4 (≈ 1.52 µM) | 0.5 (≈ 0.19 µM) |  | 2 (≈ 0.761 µM) | 2 (≈ 0.761 µM) |  | > 6.4 | 0.5 (≈ 0.19 µM) |
| CC(C)C[C@@H]1NC(=O)[C@@H](CC(C)C)NC(=O)[C@H](CCN)NC(=O)[C@@H](NC(=O)[C@H](CCN)NC(=O)[C@@H](NC(=O)CCCCn2cc(C[C@H](NC(=O)CC[C@@H]3NC(=O)[C@H](CCN)NC(=O)[C@H](Cc4ccc(O)cc4)NC(=O)[C@H]([C@@H](C)O)NC(=O)[C@H](C(C)C)NC(=O)[C@@H]4CCCN4C(=O)[C@@H](C)NC(=O)[C@H](CO)NC(=O)[C@H](C)NC(=O)[C@H](C(C)(C)C)NC(=O)[C@H](CCO)NC(=O)[C@H](Cc4c[nH]c5ccccc45)NC(=O)[C@H](CCO)NC(=O)[C@@H](CCN)NC3=O)C(N)=O)nn2)[C@@H](C)O)CCNC(=O)[C@H]([C@@H](C)O)NC(=O)[C@H](CCN)NC(=O)[C@H](CCN)NC1=O (I: cyclo([dDab][hSer]W[hSer][Tle]AS[dA]PVTY[Dab]E) / II: T[Dab][Dab][Dab][dL]L[Dab][Dab]T; linker I:14-II:N via X3; lactam II:3-II:C) | 2 (≈ 0.749 µM) | 1 (≈ 0.375 µM) | 2 (≈ 0.749 µM) | 2 (≈ 0.749 µM) | 4 (≈ 1.5 µM) |  | 4 (≈ 1.5 µM) | 2 (≈ 0.749 µM) |  | 1 (≈ 0.375 µM) |  | 4 (≈ 1.5 µM) | 4 (≈ 1.5 µM) |  | > 64 |  |
